Columns and labels:
Type in all cases: functional
Staphylococcus aureus = test: Antimicrobial activity against Staphylococcus aureus ATCC 25923 assessed as growth inhibition rate at 9.84 mg/l after 72 hr by spectrophotometry; conditions: ATCC 25923, 72 h, read-out: GI
Escherichia coli = test: Antimicrobial activity against Escherichia coli O157:H7 ATCC 43894 assessed as growth inhibition rate at 9.84 mg/l after 72 hr by spectrophotometry; conditions: O157:H7 ATCC 43894, 72 h, read-out: GI
How it was run: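 Authentic volatiles (>95% purity; 2,4-heptadienal 90%) tested against 18 h subcultures. Growth media: E. coli O157:H7 and S. aureus in tryptic soy broth at 37 °C; L. monocytogenes in tryptic soy broth at 30 °C; V. parahaemolyticus in tryptic soy broth + 3% NaCl at 37 °C; S. typhimurium in nutrient broth at 30 °C. Bioscreen C OD every 24 h for 72 h versus 10% Tween 80 control.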

Vibrio parahaemolyticus = test: Antimicrobial activity against Vibrio parahaemolyticus ATCC 33844 assessed as growth inhibition rate at 9.84 mg/l after 72 hr by spectrophotometry; conditions: ATCC 33844, 72 h, read-out: GI
Bacillus cereus = test: Antimicrobial activity against Bacillus cereus ATCC 11778 assessed as growth inhibition rate at 9.84 mg/l after 72 hr by spectrophotometry; conditions: ATCC 11778, 72 h, read-out: GI
How it was run: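 Pure volatile compounds (>95% purity) from the leaf extract were tested against B. cereus grown at 30 °C in nutrient broth from an 18 h subculture. Optical density was read in a Bioscreen C every 24 h over 72 h, and activity was compared with a 10% Tween 80 control.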

Listeria monocytogenes = test: Antimicrobial activity against Listeria monocytogenes ATCC 19111 assessed as growth inhibition rate at 9.84 mg/l after 72 hr by spectrophotometry; conditions: ATCC 19111, 72 h, read-out: GI
How it was run: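 Pure volatile compounds (>95% purity) tested on Listeria monocytogenes ATCC 19111 in tryptic soy broth at 30 °C. Inoculum: 24 h culture subcultured (0.1 mL into 9.9 mL broth) and grown 18 h. Growth followed by Bioscreen C optical density every 24 h for 72 h against a 10% Tween 80 control.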

Salmonella typhimurium = test: Antimicrobial activity against Salmonella enterica subsp. enterica serovar Typhimurium ATCC 14028 assessed as growth inhibition rate at 9.84 mg/l after 72 hr by spectrophotometry; conditions: ATCC 14028, 72 h, read-out: GI

`CCCCCCO` [1-HEXANOL] gave an inhibition of growth at 9.84 µg/mL (Staphylococcus aureus) of 6.9%, an inhibition of growth at 9.84 µg/mL (Escherichia coli) of 16.9% and an inhibition of growth at 9.84 µg/mL (Vibrio parahaemolyticus) of 27.1%. For the same molecule, the inhibition of growth at 9.84 µg/mL (Bacillus cereus) was 3.6%, the inhibition of growth at 9.84 µg/mL (Listeria monocytogenes) was 4.2% and the inhibition of growth at 9.84 µg/mL (Salmonella typhimurium) was 23.3%.

Source: ChEMBL document CHEMBL3046951, “Volatile constituents from the leaves of Callicarpa japonica Thunb. and their antibacterial activities” (2004)
